Measurements reported in ChEMBL document CHEMBL2407056, “3-(Oxazolo[4,5-b]pyridin-2-yl)anilides as a novel class of potent inhibitors for the kinetoplastid Trypanosoma brucei, the causative agent for human African trypanosomiasis” (Eur J Med Chem, 2013).
pEC50, pIC50: −log10 of the molar value. Converted amounts (≈) assume the structure as drawn.

test system: not listed separately; experiment: Half life in human liver microsomes at 1 uM by LC-MS analysis; format: ADME, Microsome; settings: not given
Outline: (§1)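 Compound at 1 µM final (1 in 500 dilution of stock) incubated at 37 °C with human liver microsomes in 0.1 M phosphate buffer pH 7.4, 0.4 mg/mL protein. First-order depletion rate from exponential decay fit used to derive in vitro CLint and half-life; predicted hepatic extraction ratio from scaled CLint with liver blood flow 20.7 mL/min/kg.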

Row | Structure (SMILES) | half-life at 1 µM
1 | Cc1ccc(NC(=O)c2occc2C)cc1-c1nc2ncccc2o1 | 8 min
2 | O=C(Nc1ccc(F)c(-c2nc3ncccc3o2)c1)c1cscn1 | 36 min
3 | Cc1ccoc1C(=O)Nc1cccc(-c2nc3ncccc3o2)c1 | 10 min

Other lines, results leading:

Row | half-life at 1 µM | Structure (SMILES)
4 | 10 min | Cc1ccc(NC(=O)c2ccoc2)cc1-c1nc2ncccc2o1
5 | 9 min | Cc1ccoc1C(=O)Nc1ccc(F)c(-c2nc3ncccc3o2)c1
6 | 124 min | O=C(Nc1ccc(F)c(-c2nc3ncccc3o2)c1)c1cnco1
7 | 11 min | O=C(Nc1ccc(F)c(-c2nc3ncccc3o2)c1)c1ccoc1

test system: Plasmodium falciparum; experiment: Antimicrobial activity against Plasmodium falciparum NF54 infected in human RBC after 48 hrs by [3H]hypoxanthine incorporation assay; format: functional, organism-based; settings: not given
Outline: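 Erythrocytic stage, drug-sensitive strain, in hypoxanthine-free RPMI 1640 with HEPES, NaHCO3, neomycin, Albumax, human A+ red cells at 2.5% haematocrit, 0.3% parasitaemia. Eleven 3-fold dilutions from 100 to 0.002 µg/mL; 37 °C, 4% CO2/3% O2/93% N2. ³H-hypoxanthine added at 48 h, further 24 h, then harvested and scintillation-counted. IC50 by linear regression; chloroquine control.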

Row | Structure (SMILES) | pIC50 | pEC50
8 | O=C(Nc1ccc(Cl)c(-c2nc3ncccc3o2)c1)c1ccccc1 | 5.16 | 
9 | O=C(Nc1ccc(Cl)c(-c2nc3ncccc3o2)c1)c1cscn1 | 5.11 | 
10 | CCN(CC)CCCC(C)Nc1ccnc2cc(Cl)ccc12 (centres undefined) [CHLOROQUINE] |  | 8.22

test system: Leishmania donovani; experiment: Antimicrobial activity against Leishmania donovani amastigote form infected in mouse peritoneal macrophage after 96 hrs by Giemsa staining method; format: functional, organism-based; settings: not given
Outline: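 Mouse peritoneal macrophages (4×10⁴/well, RPMI 1640 + 10% heat-inactivated FBS) infected after 24 h with 1.2×10⁵ axenic amastigotes; free parasites removed at 4 h, drug dilutions added next day. After 96 h, methanol fixation and 10% Giemsa staining; infected and non-infected macrophages counted, % reduction in parasite burden vs controls, IC50 by linear regression; miltefosine control.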

Row | Structure (SMILES) | pIC50 | pEC50
11 | O=C(Nc1ccc(Cl)c(-c2nc3ncccc3o2)c1)c1ccccc1 | 4.43 | 
12 | O=C(Nc1ccc(Cl)c(-c2nc3ncccc3o2)c1)c1cscn1 | < 4.08 | 
13 | CCCCCCCCCCCCCCCCOP(=O)([O-])OCC[N+](C)(C)C [MILTEFOSINE] |  | 5.78

test system: Trypanosoma cruzi; experiment: Antitrypanosomal activity against Trypanosoma cruzi Tulahuen C2C4 amastigotes infected in rat L6 cells after 96 hrs by beta-galactosidase reporter gene assay; format: functional, organism-based; settings: Tulahuen C2C4, L6, 96 h
Outline: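 L-6 cells (2000/well, RPMI 1640 + 10% FBS, 2 mM L-glutamine) infected after 24 h with 5000 LacZ-expressing trypomastigotes. At 48 h the medium was replaced with eleven 3-fold drug dilutions (100 to 0.002 µg/mL). After 96 h, CPRG/Nonidet substrate added, colour read at 540 nm after 2–6 h. IC50 by linear regression from sigmoidal curves; benznidazole control.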

Row | Structure (SMILES) | pIC50 | pEC50
14 | O=C(Nc1ccc(Cl)c(-c2nc3ncccc3o2)c1)c1ccccc1 | 5.54 | 
15 | O=C(Nc1ccc(Cl)c(-c2nc3ncccc3o2)c1)c1cscn1 | 5.64 | 
16 | O=C(Cn1ccnc1[N+](=O)[O-])NCc1ccccc1 [BENZNIDAZOLE] |  | 5.84

test system: not listed separately; experiment: Selectivity index, ratio of IC50 for HEK293 cells to IC50 for Trypanosoma brucei brucei 427 bloodstream form; format: toxicity, cell-based; settings: human, read-out: Ratio IC50
Outline: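 HEK293 cells (55 µL of 72,727 cells/mL in DMEM + 10% FCS) in 384-well plates, 24 h at 37 °C/5% CO2. Drug diluted 1:21 from DMSO, final 83.34 to 0.0004 µM, 48 h. […] SI relative to T. b. brucei.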

Row | Structure (SMILES) | selectivity ratio
17 | Cc1ccc(NC(=O)c2occc2C)cc1-c1nc2ncccc2o1 | 145
18 | Cc1ccc(NC(=O)c2ccoc2)cc1-c1nc2ncccc2o1 | 103
19 | Cc1ccoc1C(=O)Nc1ccc(F)c(-c2nc3ncccc3o2)c1 | 840
20 | O=C(Nc1ccc(F)c(-c2nc3ncccc3o2)c1)c1cnco1 | 43
21 | O=C(Nc1ccc(F)c(-c2nc3ncccc3o2)c1)c1ccoc1 | 680
22 | O=C(Nc1ccc(F)c(-c2nc3ncccc3o2)c1)c1cscn1 | 110
23 | O=C(Nc1ccc(Cl)c(-c2nc3ncccc3o2)c1)c1ccccc1 | 54
24 | Cc1ccoc1C(=O)Nc1cccc(-c2nc3ncccc3o2)c1 | 115
25 | O=C(Nc1ccc(Cl)c(-c2nc3ncccc3o2)c1)c1cscn1 | 39

test system: L6; experiment: Cytotoxicity against rat L6 cells after 70 hrs by Alamar blue assay; format: cell-based; settings: L6, 70 h
Outline: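 4000 L-6 cells per well in RPMI 1640 with L-glutamine and 10% FBS. Eleven 3-fold dilutions from 100 to 0.002 µg/mL for 70 h; Alamar Blue 2 h, fluorescence at ex 536/em 588 nm. IC50 by linear regression from sigmoidal curves; podophyllotoxin control.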

Row | Structure (SMILES) | pIC50
26 | O=C(Nc1ccc(Cl)c(-c2nc3ncccc3o2)c1)c1ccccc1 | 4.29
27 | O=C(Nc1ccc(Cl)c(-c2nc3ncccc3o2)c1)c1cscn1 | 3.63

test system: not listed separately; experiment: Kinetic solubility of the compound in phosphate buffer at pH 2 by nephelometry; format: physicochemical; settings: read-out: Kinetic_solubility

Row | Structure (SMILES) | solubility kinetic
28 | Cc1ccc(NC(=O)c2occc2C)cc1-c1nc2ncccc2o1 | 1.6 µg/mL (≈ 4.8 µM)
29 | O=C(Nc1ccc(F)c(-c2nc3ncccc3o2)c1)c1cscn1 | 3.1 µg/mL (≈ 9.11 µM)
30 | Cc1ccoc1C(=O)Nc1cccc(-c2nc3ncccc3o2)c1 | 6.3 µg/mL (≈ 19.7 µM)

Next, values leading:

Row | solubility kinetic | Structure (SMILES)
31 | 12.5 µg/mL (≈ 39.1 µM) | Cc1ccc(NC(=O)c2ccoc2)cc1-c1nc2ncccc2o1
32 | 1.6 µg/mL (≈ 4.74 µM) | Cc1ccoc1C(=O)Nc1ccc(F)c(-c2nc3ncccc3o2)c1
33 | 6.3 µg/mL (≈ 19.4 µM) | O=C(Nc1ccc(F)c(-c2nc3ncccc3o2)c1)c1cnco1
34 | 12.5 µg/mL (≈ 38.7 µM) | O=C(Nc1ccc(F)c(-c2nc3ncccc3o2)c1)c1ccoc1

test system: Leishmania donovani; experiment: Antimicrobial activity against Leishmania donovani MHOM/ET/67/L82 amastigote form after 70 hrs by Alamar blue assay; format: functional, organism-based; settings: MHOM/ET/67/L82, 70 h
Outline: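 Axenic amastigotes grown at 37 °C in SM medium pH 5.4 with 10% heat-inactivated FBS, 5% CO2; 10⁵ parasites per well exposed to eleven 3-fold dilutions (100 to 0.002 µg/mL) for 70 h. Alamar Blue (resazurin) added for 2–4 h, fluorescence read at ex 536/em 588 nm. IC50 by linear regression from sigmoidal curves; miltefosine control.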

Row | Structure (SMILES) | pIC50 | pEC50
35 | O=C(Nc1ccc(Cl)c(-c2nc3ncccc3o2)c1)c1ccccc1 | 5.21 | 
36 | O=C(Nc1ccc(Cl)c(-c2nc3ncccc3o2)c1)c1cscn1 | 5.32 | 
37 | CCCCCCCCCCCCCCCCOP(=O)([O-])OCC[N+](C)(C)C [MILTEFOSINE] |  | 6.31

test system: Trypanosoma brucei rhodesiense; experiment: Antitrypanosomal activity against Trypanosoma brucei rhodesiense STIB 900 bloodstream form after 70 hrs by Alamar blue assay; format: functional, organism-based; settings: STIB 900, 70 h
Outline: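 Bloodstream forms (4×10³/well) in MEM with 25 mM HEPES, extra glucose, non-essential amino acids, 0.2 mM 2-mercaptoethanol, 1 mM pyruvate and 15% heat-inactivated horse serum. Eleven 3-fold dilutions from 100 to 0.002 µg/mL, 70 h at 37 °C/5% CO2; Alamar Blue 2 h, fluorescence at ex 536/em 588 nm; IC50 by linear regression; melarsoprol control. SI relative to L6 cells.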

Row | Structure (SMILES) | pIC50
38 | O=C(Nc1ccc(Cl)c(-c2nc3ncccc3o2)c1)c1ccccc1 | 5.38
39 | O=C(Nc1ccc(Cl)c(-c2nc3ncccc3o2)c1)c1cscn1 | 5.96

test system: not listed separately; experiment: Partition coefficient, log D of the compound at pH 7.4 by HPLC analysis; format: physicochemical; settings: octanol/water
Outline: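 Chromatographic gradient HPLC: mobile phase 50 mM ammonium acetate pH 7.4 (or ammonium formate pH 3.0) with an acetonitrile gradient of 0–100% over 10 min; UV detection at 220 and 254 nm.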

Row | Structure (SMILES) | logD
40 | Cc1ccc(NC(=O)c2occc2C)cc1-c1nc2ncccc2o1 | 3.3
41 | O=C(Nc1ccc(F)c(-c2nc3ncccc3o2)c1)c1cscn1 | 2.3
42 | Cc1ccoc1C(=O)Nc1cccc(-c2nc3ncccc3o2)c1 | 2.9

Other lines, results leading:

Row | logD | Structure (SMILES)
43 | 2.7 | Cc1ccc(NC(=O)c2ccoc2)cc1-c1nc2ncccc2o1
44 | 2.9 | Cc1ccoc1C(=O)Nc1ccc(F)c(-c2nc3ncccc3o2)c1
45 | 1.7 | O=C(Nc1ccc(F)c(-c2nc3ncccc3o2)c1)c1cnco1
46 | 2.4 | O=C(Nc1ccc(F)c(-c2nc3ncccc3o2)c1)c1ccoc1

test system: not listed separately; experiment: Intrinsic clearance in human liver microsomes at 1 uM after 60 mins by LC-MS analysis; format: ADME, Microsome; settings: read-out: CLH; outline: as §1

Row | Structure (SMILES) | microsomal CLint at 1 µM
47 | Cc1ccc(NC(=O)c2occc2C)cc1-c1nc2ncccc2o1 | 228 µL/min/mg
48 | O=C(Nc1ccc(F)c(-c2nc3ncccc3o2)c1)c1cscn1 | 48 µL/min/mg
49 | Cc1ccoc1C(=O)Nc1cccc(-c2nc3ncccc3o2)c1 | 181 µL/min/mg

Second part, the molecule after the results:

Row | microsomal CLint at 1 µM | Structure (SMILES)
50 | 176 µL/min/mg | Cc1ccc(NC(=O)c2ccoc2)cc1-c1nc2ncccc2o1
51 | 202 µL/min/mg | Cc1ccoc1C(=O)Nc1ccc(F)c(-c2nc3ncccc3o2)c1
52 | 14 µL/min/mg | O=C(Nc1ccc(F)c(-c2nc3ncccc3o2)c1)c1cnco1
53 | 154 µL/min/mg | O=C(Nc1ccc(F)c(-c2nc3ncccc3o2)c1)c1ccoc1

test system: Trypanosoma brucei brucei; experiment: Antitrypanosomal activity against Trypanosoma brucei brucei 427 bloodstream form after 48 hrs by Alamar blue assay; format: functional, organism-based; settings: Trypanosoma brucei, 427, 48 h
Outline: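 Bloodstream parasites in 384-well plates, 24 h preincubation at 37 °C/5% CO2. DMSO dilutions diluted 1:21 in DMEM and added to give final 41.67 to 0.0004 µM; 48 h incubation. 70% Alamar Blue in HMI-9 + 10% FCS added, 2 h at 37 °C then 22 h at room temperature; read at ex 535/em 590 nm.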

Row | Structure (SMILES) | pIC50
54 | Cc1ccc(NC(=O)c2occc2C)cc1-c1nc2ncccc2o1 | 6.24
55 | O=C(Nc1ccc(F)c(-c2nc3ncccc3o2)c1)c1cscn1 | 6.12
56 | O=C(Nc1ccc(Cl)c(-c2nc3ncccc3o2)c1)c1ccccc1 | 5.82
57 | Cc1ccoc1C(=O)Nc1cccc(-c2nc3ncccc3o2)c1 | 6.77
58 | O=C(Nc1ccc(Cl)c(-c2nc3ncccc3o2)c1)c1cscn1 | 5.74

Now from value to molecule:

Row | pIC50 | Structure (SMILES)
59 | 6.51 | Cc1ccc(NC(=O)c2ccoc2)cc1-c1nc2ncccc2o1
60 | 7.00 | Cc1ccoc1C(=O)Nc1ccc(F)c(-c2nc3ncccc3o2)c1
61 | 5.70 | O=C(Nc1ccc(F)c(-c2nc3ncccc3o2)c1)c1cnco1
62 | 6.92 | O=C(Nc1ccc(F)c(-c2nc3ncccc3o2)c1)c1ccoc1

test system: not listed separately; experiment: Kinetic solubility of the compound in phosphate buffer at pH 6.5 by nephelometry; format: physicochemical; settings: read-out: Kinetic_solubility
Outline: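 DMSO stocks spiked into pH 6.5 phosphate buffer or 0.01 M HCl (about pH 2.0), final DMSO 1% (v/v). Solubility range determined by nephelometry.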

Row | Structure (SMILES) | solubility kinetic
63 | Cc1ccc(NC(=O)c2occc2C)cc1-c1nc2ncccc2o1 | < 1.6 µg/mL
64 | O=C(Nc1ccc(F)c(-c2nc3ncccc3o2)c1)c1cscn1 | 3.1 µg/mL (≈ 9.11 µM)
65 | Cc1ccoc1C(=O)Nc1cccc(-c2nc3ncccc3o2)c1 | 3.1 µg/mL (≈ 9.71 µM)

Continued, values first:

Row | solubility kinetic | Structure (SMILES)
66 | 6.3 µg/mL (≈ 19.7 µM) | Cc1ccc(NC(=O)c2ccoc2)cc1-c1nc2ncccc2o1
67 | 1.6 µg/mL (≈ 4.74 µM) | Cc1ccoc1C(=O)Nc1ccc(F)c(-c2nc3ncccc3o2)c1
68 | 6.3 µg/mL (≈ 19.4 µM) | O=C(Nc1ccc(F)c(-c2nc3ncccc3o2)c1)c1cnco1
69 | 6.3 µg/mL (≈ 19.5 µM) | O=C(Nc1ccc(F)c(-c2nc3ncccc3o2)c1)c1ccoc1
